Reference: ChEMBL document CHEMBL3259555, “Aromatic diacylhydrazine derivatives as a new class of polo-like kinase 1 (PLK1) inhibitors” (Eur J Med Chem, 2014)

How the values were obtained:
[1] = Cytotoxicity against macrophage (unknown origin) assessed as reduction in cell viability after 24 hrs by MTT assay; assay type: cell-based; conditions: macrophages (unknown origin)
In short: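 Macrophages plated at 5×10⁵ cells per well with a range of compound concentrations and incubated 24 h at 37 °C, 5% CO₂. MTT (4 mg/mL stock) added for the final 4 h, plate centrifuged, supernatant removed, DMSO added, absorbance read at 570 nm. Triplicate wells per concentration, assay repeated three times; CC50 (50% viability reduction) given as mean ± SD.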

cells = conditions: Homo sapiens, Cancer cell lines, 48 h

Row | SMILES | IC50 (cells) [µM] | CC50 at 24 h [1] [µM]
1 | COc1cccc(/C=C/C(=O)NNC(=O)c2ccc3c(c2)OCCO3)c1 | 0.17 | 398
2 | O=C(/C=C/c1ccccc1[N+](=O)[O-])NNC(=O)c1ccc2c(c1)OCCO2 | 0.89 | 257
3 | O=C(/C=C/c1ccccc1F)NNC(=O)c1ccc2c(c1)OCCO2 | 4.51 | 302
4 | Cc1cccc(/C=C/C(=O)NNC(=O)c2ccc3c(c2)OCCO3)c1 | 2.89 | 281
5 | O=C(/C=C/c1cccc([N+](=O)[O-])c1)NNC(=O)c1ccc2c(c1)OCCO2 | 1.56 | 323
6 | O=C(/C=C/c1ccc(F)cc1)NNC(=O)c1ccc2c(c1)OCCO2 | 0.99 | 319
7 | Cc1ccccc1/C=C/C(=O)NNC(=O)c1ccc2c(c1)OCCO2 | 7.71 | 268
8 | COc1ccc(/C=C/C(=O)NNC(=O)c2ccc3c(c2)OCCO3)cc1 | 0.93 | 319
9 | O=C(/C=C/c1ccc([N+](=O)[O-])cc1)NNC(=O)c1ccc2c(c1)OCCO2 | 0.61 | 295
10 | O=C(/C=C/c1cccc(Br)c1)NNC(=O)c1ccc2c(c1)OCCO2 | 3.33 | 351

More lines, main results first:

Row | IC50 (cells) [µM] | SMILES | CC50 at 24 h [1] [µM]
11 | 2.33 | O=C(/C=C/c1ccc(Br)cc1)NNC(=O)c1ccc2c(c1)OCCO2 | 259
12 | 8.06 | COc1ccccc1/C=C/C(=O)NNC(=O)c1ccc2c(c1)OCCO2 | 312
13 | 4.88 | O=C(/C=C/c1ccccc1Cl)NNC(=O)c1ccc2c(c1)OCCO2 | 285
14 | 1.05 | Cc1ccc(/C=C/C(=O)NNC(=O)c2ccc3c(c2)OCCO3)cc1 | 332
15 | 3.56 | O=C(/C=C/c1cccc(Cl)c1)NNC(=O)c1ccc2c(c1)OCCO2 | 391
16 | 0.55 | O=C(/C=C/c1ccccc1)NNC(=O)c1ccc2c(c1)OCCO2 | 312
17 | 2.11 | O=C(/C=C/c1ccccc1Br)NNC(=O)c1ccc2c(c1)OCCO2 | 315
18 | 4.11 | O=C(/C=C/c1cccc(F)c1)NNC(=O)c1ccc2c(c1)OCCO2 | 221
19 | 1.13 | O=C(/C=C/c1ccc(Cl)cc1)NNC(=O)c1ccc2c(c1)OCCO2 | 309
